{"source": "ChEMBL document CHEMBL3856209", "about": "“Novel pyrazolopyridine derivatives as potential angiogenesis inhibitors: Synthesis, biological evaluation and transcriptome-based mechanistic analysis” (Eur J Med Chem, 2016)", "format_in_all_cases": "functional, Homo sapiens", "key": {"HUVEC [1]": {"test_system": "HUVEC", "experiment": "Effect on KIF4A gene expression in serum-starved HUVEC after 24 hrs by microarray analysis relative to control", "how_it_was_run": "(§1)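 Serum-starved confluent HUVEC (pooled from 3–5 donors, passage ≤4) were treated with 2 μM compound or vehicle in 2.5% FBS for 6 h or 24 h, and total RNA was isolated. Hybridization was on Illumina Human-HT12. Data were processed with bgAdjust, vst and rsn normalization. Changes versus DMSO were called by moderated paired t-test at p < 0.05 and |log2 fold change| > 0.5.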"}, "HUVEC [2]": {"test_system": "HUVEC", "experiment": "Effect on RNU4ATAC gene expression in serum-starved HUVEC after 24 hrs by microarray analysis relative to control"}, "HUVEC [3]": {"test_system": "HUVEC", "experiment": "Effect on SCD gene expression in serum-starved HUVEC after 6 hrs by microarray analysis relative to control"}, "HUVEC [4]": {"test_system": "HUVEC", "experiment": "Effect on TM4SF18 gene expression in serum-starved HUVEC after 24 hrs by microarray analysis relative to control"}, "HUVEC [5]": {"test_system": "HUVEC", "experiment": "Effect on ZMAT3 gene expression in serum-starved HUVEC after 6 hrs by microarray analysis relative to control"}, "HUVEC [6]": {"test_system": "HUVEC", "experiment": "Effect on HJURP gene expression in serum-starved HUVEC after 24 hrs by microarray analysis relative to control", "how_it_was_run": "(§2)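 Confluent, serum-starved HUVEC (pooled from 3–5 donors, passage ≤4) treated with 2 μM compound or vehicle with 2.5% FBS for 6 h or 24 h. Total RNA hybridized to Illumina Human-HT12 arrays. Data were background-corrected, vst-transformed and rsn-normalized. Hits called by moderated paired t-test versus DMSO-treated cells, p < 0.05 and log2 fold change >|0.5|.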"}, "HUVEC [7]": {"test_system": "HUVEC", "experiment": "Effect on DBI gene expression in serum-starved HUVEC after 6 hrs by microarray analysis relative to control", "how_it_was_run": "(§3)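 Serum-starved confluent HUVEC (primary, pooled from 3–5 donors, passage ≤4) treated with 2 μM test compound or DMSO vehicle (working dilutions ≤0.1% v/v) in presence of 2.5% FBS for 6 h or 24 h; total RNA hybridized to Illumina Human-HT12 arrays; background correction, vst, rsn normalization; moderated paired t-test versus DMSO, thresholds p < 0.05 and log2 fold change >|0.5|.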"}, "HUVEC [8]": {"test_system": "HUVEC", "experiment": "Effect on YES1 gene expression in serum-starved HUVEC after 6 hrs by microarray analysis relative to control"}, "HUVEC [9]": {"test_system": "HUVEC", "experiment": "Effect on CDCA5 gene expression in serum-starved HUVEC after 6 hrs by microarray analysis relative to control", "how_it_was_run": "(§4)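 Serum-starved confluent HUVEC treated with 2 μM compound or DMSO in 2.5% FBS for 6 h or 24 h; RNA hybridized to Illumina Human-HT12 arrays. Data background-corrected, vst-transformed and rsn-normalized. Differential probes called by moderated paired t-test (limma) at p < 0.05 and log2 fold change >|0.5| vs DMSO.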"}, "HUVEC [10]": {"test_system": "HUVEC", "experiment": "Effect on KRT7 gene expression in serum-starved HUVEC after 6 hrs by microarray analysis relative to control"}, "HUVEC [11]": {"test_system": "HUVEC", "experiment": "Effect on RNA5S9 gene expression in serum-starved HUVEC after 24 hrs by microarray analysis relative to control"}, "HUVEC [12]": {"test_system": "HUVEC", "experiment": "Effect on FAM212A gene expression in serum-starved HUVEC after 24 hrs by microarray analysis relative to control", "how_it_was_run": "as §3"}, "HUVEC [13]": {"test_system": "HUVEC", "experiment": "Effect on CXCL16 gene expression in serum-starved HUVEC after 6 hrs by microarray analysis relative to control", "how_it_was_run": "(§5)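 Confluent serum-starved HUVEC (primary, pooled from 3–5 donors, passage ≤4) treated with 2 μM compound or DMSO vehicle in 2.5% FBS for 6 h or 24 h. Total RNA hybridized to Illumina Human-HT12 arrays, background-corrected, vst-transformed and rsn-normalized. Differential expression versus DMSO by moderated paired t-test (p < 0.05, |log2 fold change| > 0.5).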"}, "HUVEC [14]": {"test_system": "HUVEC", "experiment": "Effect on FDPS gene expression in serum-starved HUVEC after 24 hrs by microarray analysis relative to control", "how_it_was_run": "as §2"}, "HUVEC [15]": {"test_system": "HUVEC", "experiment": "Effect on SULT1C4 gene expression in serum-starved HUVEC after 6 hrs by microarray analysis relative to control"}, "HUVEC [16]": {"test_system": "HUVEC", "experiment": "Effect on CYTL1 gene expression in serum-starved HUVEC after 6 hrs by microarray analysis relative to control", "how_it_was_run": "as §5"}, "HUVEC [17]": {"test_system": "HUVEC", "experiment": "Effect on ITGB2 gene expression in serum-starved HUVEC after 6 hrs by microarray analysis relative to control"}, "HUVEC [18]": {"test_system": "HUVEC", "experiment": "Effect on PCYT2 gene expression in serum-starved HUVEC after 24 hrs by microarray analysis relative to control"}, "HUVEC [19]": {"test_system": "HUVEC", "experiment": "Effect on SMC4 gene expression in serum-starved HUVEC after 24 hrs by microarray analysis relative to control"}, "HUVEC [20]": {"test_system": "HUVEC", "experiment": "Effect on AURKA gene expression in serum-starved HUVEC after 24 hrs by microarray analysis relative to control", "how_it_was_run": "as §5"}, "HUVEC [21]": {"test_system": "HUVEC", "experiment": "Effect on CXCR4 gene expression in serum-starved HUVEC after 24 hrs by microarray analysis relative to control", "how_it_was_run": "as §5"}, "HUVEC [22]": {"test_system": "HUVEC", "experiment": "Effect on HLA-B gene expression in serum-starved HUVEC after 24 hrs by microarray analysis relative to control", "how_it_was_run": "as §2"}, "HUVEC [23]": {"test_system": "HUVEC", "experiment": "Effect on ESM1 gene expression in serum-starved HUVEC after 24 hrs by microarray analysis relative to control", "how_it_was_run": "as §5"}, "HUVEC [24]": {"test_system": "HUVEC", "experiment": "Effect on EMCN gene expression in serum-starved HUVEC after 24 hrs by microarray analysis relative to control", "how_it_was_run": "as §5"}, "HUVEC [25]": {"test_system": "HUVEC", "experiment": "Effect on CCNA2 gene expression in serum-starved HUVEC after 6 hrs by microarray analysis relative to control", "how_it_was_run": "as §4"}, "HUVEC [26]": {"test_system": "HUVEC", "experiment": "Effect on MYO10 gene expression in serum-starved HUVEC after 6 hrs by microarray analysis relative to control"}, "HUVEC [27]": {"test_system": "HUVEC", "experiment": "Effect on CYP4X1 gene expression in serum-starved HUVEC after 6 hrs by microarray analysis relative to control", "how_it_was_run": "as §2"}, "HUVEC [28]": {"test_system": "HUVEC", "experiment": "Effect on SPDL1 gene expression in serum-starved HUVEC after 6 hrs by microarray analysis relative to control"}, "HUVEC [29]": {"test_system": "HUVEC", "experiment": "Effect on CDKN3 gene expression in serum-starved HUVEC after 6 hrs by microarray analysis relative to control", "how_it_was_run": "as §4"}, "HUVEC [30]": {"test_system": "HUVEC", "experiment": "Effect on MIR181A2HG gene expression in serum-starved HUVEC after 24 hrs by microarray analysis relative to control", "how_it_was_run": "as §1"}, "HUVEC [31]": {"test_system": "HUVEC", "experiment": "Effect on HINT3 gene expression in serum-starved HUVEC after 6 hrs by microarray analysis relative to control", "how_it_was_run": "as §2"}, "HUVEC [32]": {"test_system": "HUVEC", "experiment": "Effect on RNA18S5 gene expression in serum-starved HUVEC after 6 hrs by microarray analysis relative to control"}, "HUVEC [33]": {"test_system": "HUVEC", "experiment": "Effect on FILIP1L gene expression in serum-starved HUVEC after 24 hrs by microarray analysis relative to control", "how_it_was_run": "as §2"}, "HUVEC [34]": {"test_system": "HUVEC", "experiment": "Effect on SLC30A7 gene expression in serum-starved HUVEC after 24 hrs by microarray analysis relative to control"}, "HUVEC [35]": {"test_system": "HUVEC", "experiment": "Effect on MAP1B gene expression in serum-starved HUVEC after 24 hrs by microarray analysis relative to control", "how_it_was_run": "as §1"}, "HUVEC [36]": {"test_system": "HUVEC", "experiment": "Effect on ITGA2 gene expression in serum-starved HUVEC after 6 hrs by microarray analysis relative to control", "how_it_was_run": "as §2"}, "HUVEC [37]": {"test_system": "HUVEC", "experiment": "Effect on ASPM gene expression in serum-starved HUVEC after 6 hrs by microarray analysis relative to control", "how_it_was_run": "as §4"}, "HUVEC [38]": {"test_system": "HUVEC", "experiment": "Effect on ELMOD1 gene expression in serum-starved HUVEC after 6 hrs by microarray analysis relative to control", "how_it_was_run": "as §2"}}, "data": [{"smiles": "COc1ccc(Cn2nc(-c3ccccc3)c3cc(Nc4ccc(N5CCN(C)CC5)cc4)nc(N4CCN(C)CC4)c32)cc1", "values": [{"measurement": "log2FC", "setting": "HUVEC [1]", "value": -0.5756}, {"measurement": "log2FC", "setting": "HUVEC [2]", "value": -0.0618}, {"measurement": "log2FC", "setting": "HUVEC [3]", "value": 0.7444}, {"measurement": "log2FC", "setting": "HUVEC [4]", "value": 0.5978}, {"measurement": "log2FC", "setting": "HUVEC [5]", "value": 0.5844}, {"measurement": "log2FC", "setting": "HUVEC [6]", "value": -0.6338}, {"measurement": "fold change (FC)", "setting": "HUVEC [7]", "value": 0.0722}, {"measurement": "log2FC", "setting": "HUVEC [8]", "value": 0.3231}, {"measurement": "fold change (FC)", "setting": "HUVEC [9]", "value": 0.0694}, {"measurement": "fold change (FC)", "setting": "HUVEC [10]", "value": 0.2295}, {"measurement": "log2FC", "setting": "HUVEC [11]", "value": 0.0013}, {"measurement": "fold change (FC)", "setting": "HUVEC [12]", "value": 0.5468}, {"measurement": "fold change (FC)", "setting": "HUVEC [13]", "value": 0.5236}, {"measurement": "log2FC", "setting": "HUVEC [14]", "value": 0.8398}, {"measurement": "fold change (FC)", "setting": "HUVEC [15]", "value": 0.1329}, {"measurement": "fold change (FC)", "setting": "HUVEC [16]", "value": 0.0261}, {"measurement": "fold change (FC)", "setting": "HUVEC [17]", "value": 1.3289}, {"measurement": "log2FC", "setting": "HUVEC [18]", "value": 0.5377}, {"measurement": "log2FC", "setting": "HUVEC [19]", "value": -0.5117}, {"measurement": "fold change (FC)", "setting": "HUVEC [20]", "value": -0.6725}, {"measurement": "fold change (FC)", "setting": "HUVEC [21]", "value": 0.6553}, {"measurement": "log2FC", "setting": "HUVEC [22]", "value": -0.5811}, {"measurement": "fold change (FC)", "setting": "HUVEC [23]", "value": 0.8252}, {"measurement": "fold change (FC)", "setting": "HUVEC [24]", "value": 0.5299}, {"measurement": "log2FC", "setting": "HUVEC [25]", "value": -0.1788}, {"measurement": "fold change (FC)", "setting": "HUVEC [26]", "value": -0.0407}, {"measurement": "fold change (FC)", "setting": "HUVEC [27]", "value": 0.4504}, {"measurement": "log2FC", "setting": "HUVEC [28]", "value": 0.1139}, {"measurement": "log2FC", "setting": "HUVEC [29]", "value": -0.0153}]}, {"smiles": "COc1ccc(Cn2nc(-c3ccccc3)c3cc(Nc4ccc(N5CCN(C)CC5)cc4)nc(N4CCNCC4)c32)cc1", "values": [{"measurement": "log2FC", "setting": "HUVEC [30]", "value": 0.5287}, {"measurement": "log2FC", "setting": "HUVEC [31]", "value": -0.0444}, {"measurement": "log2FC", "setting": "HUVEC [32]", "value": -0.2889}]}, {"smiles": "COc1ccc(Cn2nc(-c3ccccc3)c3cc(Cl)nc(N4CCNCC4)c32)cc1", "values": [{"measurement": "log2FC", "setting": "HUVEC [33]", "value": 0.0497}, {"measurement": "log2FC", "setting": "HUVEC [34]", "value": 0.0778}, {"measurement": "log2FC", "setting": "HUVEC [35]", "value": -0.053}, {"measurement": "log2FC", "setting": "HUVEC [36]", "value": 0.5417}, {"measurement": "fold change (FC)", "setting": "HUVEC [37]", "value": 0.1684}, {"measurement": "log2FC", "setting": "HUVEC [38]", "value": -0.1337}]}]}
